Measurements reported in ChEMBL document CHEMBL4477194, “Royal Jelly Constituents Increase the Expression of Extracellular Superoxide Dismutase through Histone Acetylation in Monocytic THP-1 Cells” (J Nat Prod, 2016).
Active and inactive are the calls of the source. No cut-off for these calls is given here.

Tests used:
[1] = target: Histone deacetylase 1 (Homo sapiens) (UniProt Q13547); experiment: Inhibition of recombinant HDAC1 catalytic domain (unknown origin) using HDAC substrate at 1 mM preincubated for 1 hr followed by substrate addition measured after 30 mins by fluorescence assay relative to control
Chain of Histone deacetylase 1 (Homo sapiens) (Q13547 whole entry, the tested form may be a part): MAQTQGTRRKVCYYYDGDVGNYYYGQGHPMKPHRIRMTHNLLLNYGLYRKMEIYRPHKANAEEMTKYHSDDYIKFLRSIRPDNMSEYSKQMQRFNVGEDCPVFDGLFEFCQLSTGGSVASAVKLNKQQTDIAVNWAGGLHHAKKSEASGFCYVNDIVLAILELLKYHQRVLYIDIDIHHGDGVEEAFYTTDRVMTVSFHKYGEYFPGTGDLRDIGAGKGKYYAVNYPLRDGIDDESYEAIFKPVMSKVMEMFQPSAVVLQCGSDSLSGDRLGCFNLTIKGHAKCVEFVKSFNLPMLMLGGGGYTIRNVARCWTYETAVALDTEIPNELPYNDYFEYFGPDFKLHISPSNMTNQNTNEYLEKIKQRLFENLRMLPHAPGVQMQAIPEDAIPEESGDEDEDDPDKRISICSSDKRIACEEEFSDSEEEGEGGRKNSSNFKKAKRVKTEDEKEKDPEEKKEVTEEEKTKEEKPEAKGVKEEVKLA
In short: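 Recombinant HDAC1 was mixed with compound in assay buffer, and the reaction was started with HDAC substrate for 30 min at 37 °C in the dark. Developer was then added for 15 min at room temperature. Fluorescence was read at ex 365 nm / em 410–460 nm and compared with untreated control; mean ± SD of three independent experiments.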

[2] = species on record: Homo sapiens; experiment: Upregulation of HDAC1 inhibition/ERK signalling activation-mediated extracellular SOD protein expression in human THP1 cells at 1 mM after 24 hrs by ELISA; type: cell-based
In short: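 EC-SOD protein content was measured by ELISA in THP-1 cells after 24 h treatment, with cells collected in PBS. Cells were cultured in RPMI 1640 with 10% heat-inactivated FCS at 37 °C and 5% CO2. Values are mean ± SD of three independent experiments, compared against untreated cells.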

[3] = target: Histone deacetylase 1 (Homo sapiens) (UniProt Q13547); experiment: Inhibition of HDAC1 in human THP1 cells assessed as increase in histone H4 acetylation level at 1 mM after 12 hrs by Western blot analysis relative to control; type: cell-based
In short: (§1)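 After 12 h treatment, THP-1 whole-cell extracts (20 μg protein) were run on 12% SDS-PAGE and transferred to PVDF. Membranes were blocked with 1% BSA in PBS and probed with anti-acetyl histone H3 or H4 primary antibodies (1:1000), then a biotin-conjugated secondary antibody (1:1000). Histone loading was checked by Coomassie staining.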

[4] = system: THP-1; experiment: Effect on Cu/Zn SOD mRNA expression in human THP1 cells at 1 mM after 24 hrs by RT-PCR method; type: functional, cell-based
In short: (§2)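 THP-1 cells (RPMI 1640, 10% heat-inactivated FCS, 37 °C, 5% CO2) were seeded at 2.0 × 10^6 cells/dish and treated for 24 h. Cells were washed with cold PBS and lysed in TRIzol, then analysed by real-time RT-PCR normalized to 18S rRNA. Values are mean ± SD of three independent experiments, with ANOVA and Bonferroni tests.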

[5] = system: THP-1; experiment: Upregulation of Mn SOD mRNA expression in human THP1 cells at 1 mM after 24 hrs by RT-PCR method; type: functional, cell-based; in short: as §2
[6] = target: Histone deacetylase 1 (Homo sapiens) (UniProt Q13547); experiment: Inhibition of HDAC1 in human THP1 cells assessed as increase in histone H3 acetylation level at 1 mM after 12 hrs by Western blot analysis relative to control; type: cell-based; in short: as §1
[7] = target: Histone deacetylase (Homo sapiens) (UniProt Q13547+O15379+Q9UBN7+Q92769+Q9UQL6+Q8WUI4+Q9BY41+Q96DB2+P56524+Q9UKV0+Q969S8); experiment: Inhibition of HDAC activity in human THP1 cells at 1 mM preincubated for 1 hr followed by substrate addition measured after 2 hrs by fluorescence assay relative to control; type: cell-based
In short: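 This is a cell-based HDAC assay. THP-1 cells at 5.0 × 10^4 cells/well were treated for 1 h, then HDAC substrate was added for 2 h at 37 °C. Lysis/developer solution followed for 15 min at 37 °C. Fluorescence was read at ex 365 nm / em 410–460 nm and compared with untreated cells; mean ± SD, n = 3 independent experiments.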

[8] = species on record: Homo sapiens; experiment: Upregulation of HDAC1 inhibition/ERK signalling activation-mediated extracellular SOD mRNA expression in human THP1 cells at 1 mM after 24 hrs by RT-PCR method; type: cell-based; in short: as §2
[9] = target: Histone deacetylase 1 (Homo sapiens) (UniProt Q13547); experiment: Upregulation of HDAC1 inhibition-mediated histone H3 acetylation-induced extracellular SOD expression in human THP1 cells at 1 mM after 12 hrs by chromatin immunoprecipitation method; type: cell-based
In short: (§3)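 THP-1 cells (5 × 10^6) treated 12 h, at 1 mM or 100 μM per line. Cross-linked with formaldehyde 5 min at room temperature and chromatin sonicated to 150–800 bp. Immunoprecipitated overnight on protein G beads and washed in RIPA I/II and TE. Eluted with RNase A and proteinase K. EC-SOD promoter binding expressed as % of input.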

[10] = target: Histone deacetylase 1 (Homo sapiens) (UniProt Q13547); experiment: Upregulation of HDAC1 inhibition-mediated histone H4 acetylation-induced extracellular SOD expression in human THP1 cells at 1 mM after 12 hrs by chromatin immunoprecipitation method; type: cell-based; in short: as §3
[11] = system: THP-1; experiment: Effect on HDAC10 mRNA expression in human THP1 cells at 1 mM after 24 hrs by RT-PCR method; type: functional, cell-based
In short: (§4)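 THP-1 cells in RPMI 1640 with 10% heat-inactivated FCS, 37 °C, 5% CO2. Seeded 2.0 × 10^6 cells per 3.5 cm dish and treated 24 h, at 1 mM for the 1 mM lines and 100 μM for the 100 μM lines. RNA extracted in TRIzol, then real-time RT-PCR normalized to 18S rRNA. Means ± SD of three independent experiments; ANOVA with Bonferroni post hoc.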

[12] = system: THP-1; experiment: Effect on HDAC9 mRNA expression in human THP1 cells at 1 mM after 24 hrs by RT-PCR method; type: functional, cell-based; in short: as §4
[13] = system: THP-1; experiment: Effect on HDAC3 mRNA expression in human THP1 cells at 1 mM after 24 hrs by RT-PCR method; type: functional, cell-based; in short: as §4
[14] = system: THP-1; experiment: Effect on HDAC2 mRNA expression in human THP1 cells at 1 mM after 24 hrs by RT-PCR method; type: functional, cell-based; in short: as §4
[15] = system: THP-1; experiment: Effect on HDAC7 mRNA expression in human THP1 cells at 1 mM after 24 hrs by RT-PCR method; type: functional, cell-based; in short: as §4
[16] = system: THP-1; experiment: Effect on HDAC6 mRNA expression in human THP1 cells at 1 mM after 24 hrs by RT-PCR method; type: functional, cell-based; in short: as §4
[17] = system: THP-1; experiment: Effect on HDAC5 mRNA expression in human THP1 cells at 1 mM after 24 hrs by RT-PCR method; type: functional, cell-based; in short: as §4
[18] = system: THP-1; experiment: Effect on HDAC8 mRNA expression in human THP1 cells at 1 mM after 24 hrs by RT-PCR method; type: functional, cell-based; in short: as §4
[19] = system: THP-1; experiment: Effect on HDAC4 mRNA expression in human THP1 cells at 1 mM after 24 hrs by RT-PCR method; type: functional, cell-based; in short: as §4
[20] = system: THP-1; experiment: Effect on HDAC1 mRNA expression in human THP1 cells at 1 mM after 24 hrs by RT-PCR method; type: functional, cell-based; in short: as §4

Structure (SMILES) | inhibition [1] [%] | Activity [2] | fold change (FC) [3] | Activity [4] | Activity [5] | fold change (FC) [6] | inhibition [7] | Activity [8] | Activity [9] | Activity [10] | Activity [11] | Activity [12] | Activity [13] | Activity [14] | Activity [15] | Activity [16] | Activity [17] | Activity [18] | Activity [19] | Activity [20]
O=C(O)/C=C\CCCCCCCO | 50 | Active | 2.47 | inactive | Active | 1.29 | Active | Active |  |  |  |  |  |  |  |  |  |  |  | 
O=C(O)CCCCCCCCC(=O)O | 50 | Active | 2.24 | inactive | Active | 1.24 | 20% | Active | inactive | Active | inactive | inactive | inactive | inactive | inactive | inactive | inactive | inactive | inactive | inactive
O=C(O)CCCCCCCCCO | 50 | Active | 2.45 | inactive | inactive | 1.33 | 20% | Active | inactive | Active | inactive | inactive | inactive | inactive | inactive | inactive | inactive | inactive | inactive | inactive
